Active and inactive are the calls of the source.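 The calls were made as follows, unless noted: active = GFP response above 150% of the DMSO level; inconclusive = fewer than 70 events counted for a yeast strain; inactive = the rest.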
Experiments:
[1] = RPL19A-GFP modulators, yeast TOR pathway, confirmation, cell-based, S. cerevisiae, flow cytometry, cherry picks, mother/daughter gates (AID 2270;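 active = GFP response below 50% of the DMSO control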); details: S. cerevisiae RPL19A-GFP strain, 3 h, at 10 µM, stronger effect = lower value, 100 = same GFP as DMSO wells
[2] = LAP4-GFP expression modulators in yeast, confirmation, cell-based, cherry picks, flow cytometry, mother/daughter gates (AID 2271;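 active = GFP response above 150% of the DMSO control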;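 also: ratio of sample to DMSO plate mean so 100% equals DMSO level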); details: S. cerevisiae LAP4-GFP strain, 3 h, at 10 µM, stronger effect = higher value, 100 means same as DMSO control
Outline: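 System – GFP-fusion yeast strain · Amount – 0.2 OD600 cells · Buffer or medium – SC growth medium · Dosing – single test-compound dose, 10 µM final · Schedule – 3 h treatment at 30 °C with rotation · Detection – GFP by flow cytometry · Read-out – per-gate (all, mother, daughter) GFP response vs DMSO · Benchmarks – positive rapamycin (400 ng/mL), negative DMSO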

[3] = modulators of MEP2-GFP levels in yeast, confirmation, S. cerevisiae, flow cytometry GFP, cherry picks (AID 2272;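 active = GFP response above 150% of the DMSO control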;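 also: ratio of well signal to plate DMSO mean so 100% equals DMSO level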); details: S. cerevisiae MEP2-GFP strain, 3 h, at 10 µM, stronger effect = higher value
[4] = AGP1-GFP expression modulators, hit retest, confirmation, cell-based, flow cytometry, S. cerevisiae, cherry picks (AID 2273);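 also: median GFP channel fluorescence over the whole cell population gate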; details: S. cerevisiae AGP1-GFP strain, 3 h, at 10 µM
[5] = modulators of CIT2-GFP expression in yeast, confirmation, S. cerevisiae, GFP fusion, cherry picks, mother/daughter gates (AID 2274); details: S. cerevisiae CIT2-GFP strain, flow cytometry, 3 h, at 10 µM, stronger effect = higher value
[6] = measured here: daughter cell gate
[7] = measured here: mother cell gate
[8] = measured here: daughter cell gate response
[9] = measured here: mother cell gate response

Structure (SMILES)	GFP response vs DMSO [1]	GFP response vs DMSO [1, 6] [%]	GFP response vs DMSO [1, 7] [%]	GFP response relative to DMSO [2]	GFP response relative to DMSO [2, 8] [%]	GFP response relative to DMSO [2, 9] [%]	GFP response vs DMSO [3]	GFP response, % of DMSO [4]	GFP response, % of DMSO [5]	GFP response, % of DMSO [5, 6] [%]	GFP response, % of DMSO [5, 7] [%]
Cc1ccsc1C(=O)N(Cc1nnc(-c2ccccc2Cl)o1)C1CC1	95.8% (inactive)	97.3	95.2	98.9% (inactive)	96	100	103% (inactive)	102% (inactive)	100% (inactive)	99.3	99.3
CC(=O)SC(C[N+](=O)[O-])c1cn(C(C)=O)c2ccccc12 (stereo not drawn)	98.6% (inactive)	102	90.1	242% (active)	216	236	96.8% (inactive)	98% (inactive)	94.4% (inactive)	97.4	88.2
CCc1ccc(-c2csc(NC(=O)COC(=O)CCc3nc4ccccc4s3)n2)cc1	105% (inactive)	102	106	98.2% (inactive)	97.5	98.4	103% (inactive)	103% (inactive)	106% (inactive)	101	105
O=C(CSc1nc2ccsc2c(=O)n1CC1CCC(C(=O)O)CC1)c1ccc(F)cc1 (stereo not drawn)	102% (inactive)	100	103	89% (inactive)	89.5	91.1	100% (inactive)	94.6% (inactive)	92.6% (inactive)	94.8	92.3
COCCNC(=O)/C(C#N)=C/c1c(N2CC(C)OC(C)C2)nc2ccccn2c1=O (stereo not drawn)	100% (inactive)	98.6	100	98.2% (inactive)	95.9	97.3	103% (inactive)	98.8% (inactive)	102% (inactive)	101	101
CCN(CC)C(=O)Cn1c(C)c(/C=C/c2cc[n+](C)cc2)c2ccccc21	107% (inactive)	106	106	108% (inactive)	110	107	126% (inactive)	98.6% (inactive)	109% (inactive)	110	105
CC[n+]1cc(C)ccc1/C=C/c1ccc(N(C)C)cc1	104% (inactive)	106	103	134% (inactive)	138	128	162% (inactive)	104% (inactive)	134% (inactive)	141	126
COc1cccc(/C=N/Nc2nc(-c3cccnc3)nc3ccccc23)c1	94.7% (inactive)	93.3	93.5	104% (inactive)	101	106	106% (inactive)	101% (inactive)	103% (inactive)	103	100
CC1=CC(=O)C(C(C)C)=C/C1=N/OS(=O)(=O)c1ccccc1	78.6% (inactive)	51.6	71.3	271% (active)	175	270	127% (inactive)	118% (inactive)	99.7% (inactive)	111	83.8
O=C1ON=C(c2ccccc2)/C1=C/c1ccco1	95.8% (inactive)	86.4	85.2	169% (active)	137	161	141% (inactive)	89.2% (inactive)	83.5% (inactive)	92.7	70
C(=N\Nc1ccccn1)/c1c[nH]c2ccccc12	103% (inactive)	102	104	97% (inactive)	95.9	96.2	101% (inactive)	104% (inactive)	100% (inactive)	99.2	98.1
O=C(/C=C/c1c(F)cccc1Cl)c1ccc(O)cc1	94.3% (inactive)	94	94.6	144% (inactive)	137	152	105% (inactive)	105% (inactive)	94.7% (inactive)	93.7	93.7
Cc1cccc(C)c1OCCOC(=O)c1n[nH]c2ccccc12	98.8% (inactive)	97	100	96.5% (inactive)	93.6	82.8	106% (inactive)	91.9% (inactive)	95% (inactive)	96.4	93.3
